The list is not random: actives were taken first. Their share in the collection is about 3.2%.
DAX1 inh-1: DAX1 (NR0B1) inhibition, primary screen; inhibition, % at 6.8 µM; actives 1.1% (n = 370,000); HEK293T StAR-luciferase reporter, SF-1/DAX-1 repression relief; AID 652010;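 active = inhibition above the mean over all tested compounds plus 3 SD, cut at about 3.6% in these data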;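 note: 0% = DAX-1 cells with DMSO and 100% = cells lacking DAX-1 with DMSO; higher inhibition means more luminescence from relief of DAX-1 repression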
NR2E3 ag-1: NR2E3 (human) agonism | actives 0.12% (n = 320,000) | Q9Y5X4 | AID 2300 | inhibition of corepressor binding, % at 4.78 µM | GST-NR2E3/biotin-RetCOR TR-FRET, 1536-well;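 active = percent inhibition above the cutoff of mean plus 3 SD of all tested compounds, set per screening campaign, cut at about 20% in these data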;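 note: 0% = DMSO wells and 100% = biotin wells as full block of FRET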
Target sequence (Q9Y5X4 whole entry, looked up): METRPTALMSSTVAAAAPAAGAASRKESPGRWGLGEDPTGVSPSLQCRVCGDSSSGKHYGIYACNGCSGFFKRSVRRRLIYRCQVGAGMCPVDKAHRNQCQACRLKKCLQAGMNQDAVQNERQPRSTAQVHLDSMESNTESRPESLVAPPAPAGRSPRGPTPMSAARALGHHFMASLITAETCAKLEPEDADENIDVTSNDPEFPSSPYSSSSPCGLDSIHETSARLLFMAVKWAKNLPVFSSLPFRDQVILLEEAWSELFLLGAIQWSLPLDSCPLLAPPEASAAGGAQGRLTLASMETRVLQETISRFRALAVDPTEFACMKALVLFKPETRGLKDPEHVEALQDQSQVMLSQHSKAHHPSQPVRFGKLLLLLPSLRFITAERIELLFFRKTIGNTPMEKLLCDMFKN
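Material: NR2E3–RetCOR corepressor complex | Quantity: 1.35 nM GST-tagged NR2E3 final | Schedule: 5 h at 4 °C | Replication: Singlicate compound wells | Reagent: RetCOR corepressor, biotinylated, 7 nM | Controls: Biotin wells as high control, 0.6% DMSO wells as low control | Signal: TR-FRET, Eu(K)-anti-GST donor, streptavidin-D2 acceptor, ex 340, em 617/671 nm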
DAX1 inh-2: inhibits human nuclear receptor DAX1 | P51843 | HEK293 Gal4-DAX1 luciferase reporter, luminescence | inhibition, % at 6.75 µM | actives 0.99% (n = 340,000);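 active = inhibition above the mean over all tested compounds plus 3 SD, cut at about 4.2% in these data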;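 note: 0% = DAX1-transfected cells with DMSO and 100% = empty-vector control cells with DMSO; inhibition shows as a rise in luminescence from relieved DAX1 repression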
Target sequence (P51843 207-470 limits assumed): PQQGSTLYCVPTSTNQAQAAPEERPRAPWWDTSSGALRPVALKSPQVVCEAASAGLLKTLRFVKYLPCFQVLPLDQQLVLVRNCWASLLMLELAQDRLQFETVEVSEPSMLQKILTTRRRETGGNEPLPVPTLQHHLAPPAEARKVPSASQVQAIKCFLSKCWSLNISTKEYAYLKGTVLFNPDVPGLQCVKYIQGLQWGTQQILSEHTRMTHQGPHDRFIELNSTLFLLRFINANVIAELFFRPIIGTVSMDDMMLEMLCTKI
SMARCA2 activ: increases SMARCA2 function in MMTV reporter cells; MG213 cells, MMTV-luciferase reporter, dexamethasone, overnight; activation, % at 9.1 µM; actives 1% (n = 370,000); AID 652017; in the data active = activation above about 7.8%;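 note: 0% = vehicle wells and 100% = reference activator wells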
NR2E3 ag-2: human photoreceptor-specific nuclear receptor agonism; Q9Y5X4; CHO-S Gal4-NCOR/VP16-NR2E3 two-hybrid, luciferase; inhibition of corepressor binding, % at 3.98 µM; actives 0.35% (n = 360,000);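 active = inhibition above the mean of all tested compounds plus 3 SD, cut at about 70% in these data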;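 note: 0% = DMSO with NR2E3 transfected cells and 100% = cells lacking NR2E3 construct; higher means lower luciferase signal from less NR2E3 corepressor binding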
GASC-1 inh: blocks human GASC-1 demethylase activity. Q9H3R0. GST-JMJD2C(1-420) H3K9me3 demethylation, DELFIA europium. actives 0.069% (n = 330,000). inhibition, % at 2.35 µM. AID 2099;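 active = more than half of a compound's replicate wells show inhibition beyond 50%, single wells judged on their own value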;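 note: signal counts dimethyl H3K9 product captured on neutravidin plate; 0% = median of DMSO wells and 100% = 0.3 times that DMSO median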
SMARCA2 act conf: SMARCA2 activation, confirmation screen; activation, % at 9.1 µM; MG213 cells, MMTV-luciferase with dexamethasone, luminescence, overnight; MG213 cells expressing E1A, Rb sequestered; DMSO wells 0%, reference activator 100%; shares compounds with SMARCA2 activ; actives 30% (n = 3,500);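 active = activation above its plate's cutoff, the mean activation of tested wells plus 3 SD, cut at about 7.9% in these data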
VP16 Luc act: activates GAL4-VP16 luciferase, flagging SMARCA2 activator hits; actives 41% (n = 3,500); activation, % at 9.1 µM; HEK293 GAL4-VP16 pG5luc reporter, luciferase luminescence; scaled: DMSO wells 0%, SAHA wells 100%; shares compounds with SMARCA2 activ;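 active = activation above the solvent-only control well mean plus 3 SD, averaged across control plates, cut at about 5.2% in these data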
Numbers without * were called inactive; · = no result shown; ! = not confirmed by another sample.

SMILES | DAX1 inh-1 | NR2E3 ag-1 | DAX1 inh-2 | SMARCA2 activ | NR2E3 ag-2 | GASC-1 inh | SMARCA2 act conf | VP16 Luc act
Cc1cc2nc(/C=C/c3cccnc3)[nH]c2cc1C | 4.0* | · | 0 | 8.7* | -114 | 9 | 16* | 27*
Cc1c(NC(=O)C2CCCO2)cccc1[N+](=O)[O-] (stereo not drawn) | 0 | -1 | 3 | 9.5* | -13 | 9 | 2 | 0
COc1ccc(NC(=O)CSc2nnc(-c3n[nH]c4c3CCC4)n2N)cc1 | -3 | · | · | -6 | · | · | · | ·
Fc1cccc(C2NN=C(c3ccccc3)S2)c1 (stereo not drawn) | 4.5* | 1 | 3 | 12* | -97 | -2 | 14* | 13*
CCC(=O)Nc1ccc2c(c1)C(=O)N(C)[C@@H]1CC[C@@H](CC(=O)OC)O[C@H]1CO2 | 0 | · | · | -4 | · | · | · | ·
COc1ccc(C(C[N+](=O)[O-])c2c(-c3ccccc3)cc3ccccn23)cc1OC (stereo not drawn) | 0 | -1 | -1 | 1 | -4 | -7 | · | ·
O=C(C1CCC1)N1CCc2cc(S(=O)(=O)Nc3ccc4c(c3)OCCO4)ccc21 | -1 | 1 | 0 | -3 | 41 | 28 | · | ·
CCOc1ccc(-c2nnc(NC(=O)Cc3ccc(OC)cc3)o2)cc1 | 0 | 4 | -1 | -1 | -50 | -14 | · | ·
COc1ccc(NC(=O)n2nc(OC(=O)c3cccs3)cc2N)cc1 | 1 | 4 | 2 | 9.1* | -114 | -2 | 3 | 2
O=C(CSc1nnc(-c2ccncc2)n1-c1ccc(Cl)cc1)c1ccc(Cl)c(Cl)c1 | 0 | · | · | -1 | · | · | · | ·
CCC(C)CNC(=O)c1cn(C(C)c2ccccc2)nn1 (stereo not drawn) | 1 | · | · | -2 | · | · | · | ·
COc1cccc2c(=O)c(C(=O)NCc3cccs3)c[nH]c12 | 1 | 0 | 2 | 10* | -65 | 6 | 17* | 5.9*
CCOc1ccc(NC(=O)Nc2cccc(C(=O)O)c2)cc1 | 2 | 3 | -5 | 11* | -154 | 113 | 7 | 9.3*
C=CCN=Cc1c(C)[nH]n(-c2ccccc2)c1=O | 1 | 1 | 1 | 8.5* | -67 | 6 | 1 | 6.2*
Nc1ccccc1NC(=O)c1ccccc1N | 0 | 0 | 0 | 0 | -56 | -5 | · | ·
COc1cccc(N(C)C(=O)[C@@H](C2CC2)[C@@H](O)c2ccc(C(C)=O)cc2)c1 | -1 | · | · | -2 | · | · | · | ·
O=C1N(Cc2ccccc2)c2ccccc2C12CCCc1oc(CCc3ccccc3)nc12 (stereo not drawn) | -1 | · | · | -4 | · | · | · | ·
Cc1ccsc1/C=N/NC(=O)c1sccc1C | 3.7* | -1 | 3 | 11* | -160 | -2 | 12* | 11*
C[C@H]1CCCN1c1cccc2c1S(=O)(=O)N1CC[C@H](C1)O2 | -2 | · | · | -3 | · | · | · | ·
COc1ccc(CN2C(=O)CS/C2=N/N=C/c2ccccc2)cc1 | 0 | 7 | · | 0 | -49 | 6 | · | ·
Cc1ccc(-c2csc(NC(=O)CSc3nc4ccccc4c(=O)n3CCCN(C)C)n2)cc1 | 1 | -2 | 2 | 10* | -34 | -2 | 7 | 1
Cc1ccc(CN2CCN(Cc3cn[nH]c3C3CCCCC3)CC2CCO)cc1 (stereo not drawn) | 0 | 3 | 0 | 4 | -2 | 6 | · | ·
O=C(NCc1ccccc1)c1cccc(COc2ccc3c(c2)CCC3)c1 | 2 | -3 | -4 | 4 | -279 | -4 | · | ·
CSc1ncccc1C(=O)OCC(=O)NC1CCCC1 | 3 | 7 | 1 | 8.6* | -5 | -1 | -1 | 0
CCOC(=O)N1CCN(C(=O)C[C@H]2C(=O)N(Cc3ccc(OC)cc3)C3=CCCC[C@@]32C(=O)OCC)CC1 | -1 | · | · | -2 | · | · | · | ·
SMILES | DAX1 inh-1 | NR2E3 ag-1 | DAX1 inh-2 | SMARCA2 activ | NR2E3 ag-2 | GASC-1 inh | SMARCA2 act conf | VP16 Luc act
CC(=O)Nc1ccc2sn(-c3ccccc3)c(=O)c2c1 | 1 | · | -1 | 17* | -5 | · | 8.8* | 1
CCN(CC)Cc1cc(Nc2ccnc3cc(Cl)ccc23)ccc1O | 0 | 4 | 0 | 8.2* | 2 | -29 | 20*! | -2
COc1ccc(NC(=O)c2cc3ccccc3cc2O)cc1 | 1 | 3 | 2 | -1 | -183 | -2 | · | ·
Cc1nc2nc(-c3cccs3)cn2nc1C | 3 | 1 | 0 | 10* | -31 | -6 | 11* | 13*
CCN(CC)CCCNc1ccc2ncn3c4ccc(O)cc4c(=O)c1c23 | -4 | · | -4 | 8.1* | 34 | · | 34* | 3
Clc1ccc(-n2ncc3c(NCc4ccccn4)ncnc32)cc1 | 0 | -3 | 1 | 11* | -52 | 1 | 11* | 6.0*
Cc1c(/C=C/C(=O)c2ccc(O)cc2)cnn1C | 2 | 0 | 4 | 8.0* | -34 | 0 | 14* | 6.9*
Cc1ccc(CNC[C@@]23CO[C@H](c4ccc(Cl)cc4)N2[C@@H](c2ccc(Cl)cc2)SC3)o1 | 0 | · | · | 1 | · | · | · | ·
COCCN1CCCc2nc(-c3ccc(F)cc3)ccc21 | 3 | · | · | 5 | · | · | · | ·
CC1(C)Cc2c(sc(NC(=O)COc3cccc4ccccc34)c2C#N)C(C)(C)N1 | 0 | -42 | 2 | 54* | 10 | 10 | 41* | 2
COc1ccc(C2(C)NC(=O)N(CC(=O)Nc3ccc(-c4nc5ccc(C)cc5s4)cc3)C2=O)cc1 (stereo not drawn) | 4 | 2 | · | 4 | -117 | 21 | · | ·
C=CCN1C(=O)[C@@H](CC(=O)N2CCCC2)[C@]2(C(=O)OCC)CCCCC/C=C/12 | 1 | · | · | -4 | · | · | · | ·
COc1ccc(-c2cc(=Nc3ccc(C)cc3)c3ccccc3o2)cc1 | 1 | 3 | 0 | 0 | -91 | 6 | · | ·
CCc1cc(C(=O)OC)c(NC(=O)CN2CCN(C(=O)c3ccco3)CC2)s1 | -1 | 1 | 0 | 0 | -29 | 4 | · | ·
CC1CCc2nn(CC(=O)NCCCN3CCCC3=O)cc2C1 (stereo not drawn) | 1 | -3 | 3 | 8.7* | -3 | -3 | -5 | 3
CCCCCCCCCc1conc1C(=O)/C=C/c1oc2c(c1C)CCC(C)C2 (stereo not drawn) | 4 | · | · | 9.0* | · | · | -7 | 0
CC(=O)N1CCc2cc(Br)c(S(=O)(=O)CCC(=O)N3CCN(c4ccccn4)CC3)cc21 | -1 | · | · | -4 | · | · | · | ·
